Measured values as given in ChEMBL document CHEMBL1154934, “Identification of piperazine-bisamide GHSR antagonists for the treatment of obesity” (Bioorg Med Chem Lett, 2010).

Tests used:
[1] = molecular target: T1, Growth hormone secretagogue receptor type 1 (Homo sapiens, UniProt Q92847); experiment: Antagonist activity at human GHSR expressed in CHOK1 cells assessed as inhibition of ghrelin-induced intracellular calcium flux by aequorin flash luminescence assay; format: functional, cell-based, CHO-K1
T1 sequence (Q92847 whole entry): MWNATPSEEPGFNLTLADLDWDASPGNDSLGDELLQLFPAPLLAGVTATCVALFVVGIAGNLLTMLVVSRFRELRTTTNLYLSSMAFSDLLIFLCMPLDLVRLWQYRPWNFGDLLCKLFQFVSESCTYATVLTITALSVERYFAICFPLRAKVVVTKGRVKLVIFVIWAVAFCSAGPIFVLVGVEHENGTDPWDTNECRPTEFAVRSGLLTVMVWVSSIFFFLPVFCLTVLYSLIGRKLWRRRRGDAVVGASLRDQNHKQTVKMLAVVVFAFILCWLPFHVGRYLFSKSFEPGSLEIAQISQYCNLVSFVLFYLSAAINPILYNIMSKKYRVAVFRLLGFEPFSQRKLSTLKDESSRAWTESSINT
How it was run: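 Aequorin flash luminescence in CHO-K1 cells stably co-expressing human ghrelin receptor and aequorin. […] IC50 values are means of three determinations.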

[2] = molecular target: Growth hormone secretagogue receptor type 1 (Rattus norvegicus) (UniProt O08725); experiment: Agonist activity at rat GHSR expressed in CHO cells assessed as increase in ghrelin-induced [3H]IP accumulation at 10 uM after 1 hr by scintillation counting relative to ghrelin; format: functional, cell-based
How it was run: (§1)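 CHO cells stably expressing human or rat GHSR labelled 12 h with 3H-inositol (1 µCi/mL in DMEM), then exposed to ghrelin or compound at 37 °C for 1.0 h. Lysis with 20 mM formic acid, 4 °C, 4 h. Extract taken onto SPA beads, 12 h in the dark, then radioactivity counted. IP accumulation expressed as % of maximal ghrelin response at 10, 1.0 and 0.1 µM.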

[3] = molecular target: 5-hydroxytryptamine receptor 2A (Homo sapiens, UniProt P28223); experiment: Inhibition of 5HT2A (receptor)
Chain of 5-hydroxytryptamine receptor 2A (P28223 whole entry): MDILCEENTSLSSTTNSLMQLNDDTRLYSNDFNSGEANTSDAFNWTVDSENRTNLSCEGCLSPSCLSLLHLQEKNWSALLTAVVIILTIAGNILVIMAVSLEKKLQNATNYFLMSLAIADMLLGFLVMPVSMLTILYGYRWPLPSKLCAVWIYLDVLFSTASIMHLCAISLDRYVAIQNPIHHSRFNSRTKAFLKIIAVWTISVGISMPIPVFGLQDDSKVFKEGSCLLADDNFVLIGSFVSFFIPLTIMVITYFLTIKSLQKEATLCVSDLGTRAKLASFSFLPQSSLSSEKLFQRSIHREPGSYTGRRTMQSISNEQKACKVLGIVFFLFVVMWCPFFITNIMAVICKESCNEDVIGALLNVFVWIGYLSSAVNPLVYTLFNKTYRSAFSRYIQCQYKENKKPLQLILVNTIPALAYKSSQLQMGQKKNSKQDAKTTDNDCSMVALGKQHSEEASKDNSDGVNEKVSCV

[4] = molecular target: T2, 5-hydroxytryptamine receptor 2C (Homo sapiens, UniProt P28335); experiment: Inhibition of 5HT2C (receptor)
T2 sequence (P28335 whole entry): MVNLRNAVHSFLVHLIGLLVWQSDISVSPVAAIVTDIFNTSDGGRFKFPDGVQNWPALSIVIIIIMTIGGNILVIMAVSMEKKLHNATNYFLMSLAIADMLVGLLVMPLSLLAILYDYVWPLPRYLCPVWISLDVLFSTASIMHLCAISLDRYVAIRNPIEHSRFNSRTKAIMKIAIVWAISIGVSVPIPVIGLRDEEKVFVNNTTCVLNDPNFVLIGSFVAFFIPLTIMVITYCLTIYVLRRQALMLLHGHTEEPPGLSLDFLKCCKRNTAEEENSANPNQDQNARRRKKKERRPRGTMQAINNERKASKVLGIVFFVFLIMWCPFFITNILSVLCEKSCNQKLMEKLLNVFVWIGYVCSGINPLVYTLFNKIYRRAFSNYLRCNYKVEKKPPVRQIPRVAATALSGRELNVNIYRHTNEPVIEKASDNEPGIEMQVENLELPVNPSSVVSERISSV

[5] = molecular target: Sodium-dependent serotonin transporter (Homo sapiens, UniProt P31645); experiment: Inhibition of SERT
Chain of Sodium-dependent serotonin transporter (P31645 whole entry): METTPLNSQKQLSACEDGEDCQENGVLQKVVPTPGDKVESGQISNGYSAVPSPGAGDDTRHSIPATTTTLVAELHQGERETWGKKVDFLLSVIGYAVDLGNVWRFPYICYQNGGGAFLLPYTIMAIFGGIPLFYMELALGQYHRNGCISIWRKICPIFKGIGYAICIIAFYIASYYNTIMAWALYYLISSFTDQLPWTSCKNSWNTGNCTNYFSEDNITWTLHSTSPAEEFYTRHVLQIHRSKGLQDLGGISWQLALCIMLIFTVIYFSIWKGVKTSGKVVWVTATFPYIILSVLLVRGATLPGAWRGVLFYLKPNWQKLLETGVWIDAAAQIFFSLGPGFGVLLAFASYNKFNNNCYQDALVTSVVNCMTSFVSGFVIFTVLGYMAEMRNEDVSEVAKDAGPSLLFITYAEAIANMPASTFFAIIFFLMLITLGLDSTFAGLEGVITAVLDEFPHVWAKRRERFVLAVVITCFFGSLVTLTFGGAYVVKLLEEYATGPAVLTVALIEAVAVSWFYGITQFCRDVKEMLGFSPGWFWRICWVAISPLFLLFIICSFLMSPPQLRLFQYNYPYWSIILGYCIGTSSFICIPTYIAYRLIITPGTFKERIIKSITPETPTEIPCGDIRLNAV

[6] = molecular target: T3, Alpha-2A adrenergic receptor (Homo sapiens, UniProt P08913); experiment: Inhibition of alpha2A adrenergic receptor
T3 sequence (P08913 whole entry): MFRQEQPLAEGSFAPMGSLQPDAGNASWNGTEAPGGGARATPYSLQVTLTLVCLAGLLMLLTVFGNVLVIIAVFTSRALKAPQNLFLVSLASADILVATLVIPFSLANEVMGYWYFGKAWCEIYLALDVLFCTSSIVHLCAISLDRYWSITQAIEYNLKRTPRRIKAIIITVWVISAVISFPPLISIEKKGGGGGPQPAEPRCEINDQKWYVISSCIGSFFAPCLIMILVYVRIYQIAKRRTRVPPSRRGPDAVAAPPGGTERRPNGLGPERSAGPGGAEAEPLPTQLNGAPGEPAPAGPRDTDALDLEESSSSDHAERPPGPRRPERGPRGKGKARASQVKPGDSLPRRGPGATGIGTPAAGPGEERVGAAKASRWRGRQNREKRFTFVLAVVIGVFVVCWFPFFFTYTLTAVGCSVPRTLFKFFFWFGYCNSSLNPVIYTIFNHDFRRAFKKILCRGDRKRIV

D(2) dopamine receptor = D(2) dopamine receptor (Homo sapiens, UniProt P14416); experiment: Inhibition of dopamine D2 receptor
Chain of D(2) dopamine receptor (P14416 whole entry): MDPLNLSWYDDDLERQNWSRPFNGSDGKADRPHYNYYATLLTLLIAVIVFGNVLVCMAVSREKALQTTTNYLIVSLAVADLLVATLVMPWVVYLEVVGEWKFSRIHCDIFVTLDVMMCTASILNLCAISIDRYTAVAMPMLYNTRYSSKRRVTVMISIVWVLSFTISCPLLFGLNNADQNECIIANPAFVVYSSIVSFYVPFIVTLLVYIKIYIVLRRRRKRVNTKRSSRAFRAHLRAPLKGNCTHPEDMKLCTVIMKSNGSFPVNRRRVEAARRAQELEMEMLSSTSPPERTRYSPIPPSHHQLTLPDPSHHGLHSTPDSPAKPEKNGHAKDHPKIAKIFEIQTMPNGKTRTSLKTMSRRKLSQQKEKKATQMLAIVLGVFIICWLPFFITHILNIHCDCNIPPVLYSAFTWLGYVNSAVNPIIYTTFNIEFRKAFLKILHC

D(3) dopamine receptor = D(3) dopamine receptor (Homo sapiens, UniProt P35462); experiment: Inhibition of dopamine D3 receptor
Chain of D(3) dopamine receptor (P35462 whole entry): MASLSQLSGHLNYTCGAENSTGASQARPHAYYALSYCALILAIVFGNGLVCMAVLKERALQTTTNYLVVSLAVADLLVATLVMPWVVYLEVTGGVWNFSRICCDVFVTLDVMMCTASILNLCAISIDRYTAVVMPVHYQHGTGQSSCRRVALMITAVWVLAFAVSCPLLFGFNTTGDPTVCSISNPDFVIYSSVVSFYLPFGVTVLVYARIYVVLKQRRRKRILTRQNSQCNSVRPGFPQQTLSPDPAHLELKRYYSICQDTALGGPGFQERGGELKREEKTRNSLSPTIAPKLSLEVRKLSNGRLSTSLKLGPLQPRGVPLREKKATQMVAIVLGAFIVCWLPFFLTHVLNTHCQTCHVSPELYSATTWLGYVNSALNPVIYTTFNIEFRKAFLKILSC

[7] = molecular target: Sodium-dependent dopamine transporter (Homo sapiens, UniProt Q01959); experiment: Inhibition of DAT
Chain of Sodium-dependent dopamine transporter (Q01959 whole entry): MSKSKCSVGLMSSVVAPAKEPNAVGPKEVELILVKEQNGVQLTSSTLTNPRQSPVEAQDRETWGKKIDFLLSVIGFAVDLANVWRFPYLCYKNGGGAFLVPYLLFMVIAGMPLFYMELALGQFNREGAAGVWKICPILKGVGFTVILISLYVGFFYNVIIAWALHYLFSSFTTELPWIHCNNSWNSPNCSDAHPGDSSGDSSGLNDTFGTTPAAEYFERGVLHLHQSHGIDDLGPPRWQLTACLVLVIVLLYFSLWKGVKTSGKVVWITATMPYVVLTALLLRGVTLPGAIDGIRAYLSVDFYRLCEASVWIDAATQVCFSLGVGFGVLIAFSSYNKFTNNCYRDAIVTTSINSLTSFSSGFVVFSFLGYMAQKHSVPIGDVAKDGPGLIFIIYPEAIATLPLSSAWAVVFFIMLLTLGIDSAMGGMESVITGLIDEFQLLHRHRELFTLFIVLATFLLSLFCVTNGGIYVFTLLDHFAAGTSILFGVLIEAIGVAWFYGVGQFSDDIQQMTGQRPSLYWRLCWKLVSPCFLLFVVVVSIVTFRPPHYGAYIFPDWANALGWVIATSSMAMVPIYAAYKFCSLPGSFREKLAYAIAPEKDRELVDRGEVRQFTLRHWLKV

Mu-type opioid receptor = Mu-type opioid receptor (Homo sapiens, UniProt P35372); experiment: Inhibition of mu opioid receptor
[8] = molecular target: Kappa-type opioid receptor (Homo sapiens, UniProt P41145); experiment: Inhibition of kappa opioid receptor
Chain of Kappa-type opioid receptor (P41145 whole entry): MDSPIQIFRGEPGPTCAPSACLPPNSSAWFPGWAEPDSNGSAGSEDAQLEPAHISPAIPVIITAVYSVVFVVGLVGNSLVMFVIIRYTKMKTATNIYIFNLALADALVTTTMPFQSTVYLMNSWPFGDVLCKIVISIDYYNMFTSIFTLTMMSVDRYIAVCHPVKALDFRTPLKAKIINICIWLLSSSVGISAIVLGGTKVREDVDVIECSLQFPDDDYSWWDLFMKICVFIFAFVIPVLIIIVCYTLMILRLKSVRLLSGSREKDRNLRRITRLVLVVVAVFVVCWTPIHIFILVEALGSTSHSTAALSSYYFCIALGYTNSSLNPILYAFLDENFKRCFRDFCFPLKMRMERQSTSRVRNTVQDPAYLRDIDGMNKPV

[9] = molecular target: Muscarinic acetylcholine receptor M3 (Homo sapiens, UniProt P20309); experiment: Inhibition of muscarinic M3 receptor
Chain of Muscarinic acetylcholine receptor M3 (P20309 whole entry): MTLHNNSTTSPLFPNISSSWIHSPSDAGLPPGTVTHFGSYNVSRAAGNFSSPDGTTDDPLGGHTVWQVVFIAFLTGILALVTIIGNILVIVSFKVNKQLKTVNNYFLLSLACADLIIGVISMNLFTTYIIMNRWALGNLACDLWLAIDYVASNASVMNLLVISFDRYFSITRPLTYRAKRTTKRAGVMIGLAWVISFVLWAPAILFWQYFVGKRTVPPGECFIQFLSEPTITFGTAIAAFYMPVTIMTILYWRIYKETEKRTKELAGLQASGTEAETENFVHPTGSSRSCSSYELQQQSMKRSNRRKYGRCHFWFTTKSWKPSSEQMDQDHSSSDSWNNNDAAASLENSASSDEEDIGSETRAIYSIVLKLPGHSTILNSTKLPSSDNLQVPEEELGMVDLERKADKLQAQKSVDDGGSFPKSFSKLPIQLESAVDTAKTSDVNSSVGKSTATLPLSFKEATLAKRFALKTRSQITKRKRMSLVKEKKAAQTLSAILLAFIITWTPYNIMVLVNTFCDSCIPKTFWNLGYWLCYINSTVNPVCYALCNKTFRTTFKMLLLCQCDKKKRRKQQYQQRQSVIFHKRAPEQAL

[10] = molecular target: Sodium-dependent noradrenaline transporter (Homo sapiens, UniProt P23975); experiment: Inhibition of NET
Chain of Sodium-dependent noradrenaline transporter (P23975 whole entry): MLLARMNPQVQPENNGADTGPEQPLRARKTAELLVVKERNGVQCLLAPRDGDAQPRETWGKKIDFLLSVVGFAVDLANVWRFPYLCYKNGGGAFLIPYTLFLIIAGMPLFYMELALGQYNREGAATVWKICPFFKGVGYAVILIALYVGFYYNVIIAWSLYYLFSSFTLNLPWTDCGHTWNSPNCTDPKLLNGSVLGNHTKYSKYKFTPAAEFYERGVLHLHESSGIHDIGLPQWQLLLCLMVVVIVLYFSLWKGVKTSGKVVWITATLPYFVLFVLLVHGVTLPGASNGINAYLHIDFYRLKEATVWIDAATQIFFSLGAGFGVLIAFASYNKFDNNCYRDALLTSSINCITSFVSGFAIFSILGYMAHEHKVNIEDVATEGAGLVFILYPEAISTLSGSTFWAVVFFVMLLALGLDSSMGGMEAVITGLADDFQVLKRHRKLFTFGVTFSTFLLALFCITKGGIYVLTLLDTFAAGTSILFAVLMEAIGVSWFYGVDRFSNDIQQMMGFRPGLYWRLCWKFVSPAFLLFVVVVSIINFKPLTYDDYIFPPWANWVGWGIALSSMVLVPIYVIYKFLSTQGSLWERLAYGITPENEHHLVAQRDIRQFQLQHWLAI

Histamine H2 receptor = Histamine H2 receptor (Homo sapiens, UniProt P25021); experiment: Inhibition of histamine H2 receptor
Chain of Histamine H2 receptor (P25021 whole entry): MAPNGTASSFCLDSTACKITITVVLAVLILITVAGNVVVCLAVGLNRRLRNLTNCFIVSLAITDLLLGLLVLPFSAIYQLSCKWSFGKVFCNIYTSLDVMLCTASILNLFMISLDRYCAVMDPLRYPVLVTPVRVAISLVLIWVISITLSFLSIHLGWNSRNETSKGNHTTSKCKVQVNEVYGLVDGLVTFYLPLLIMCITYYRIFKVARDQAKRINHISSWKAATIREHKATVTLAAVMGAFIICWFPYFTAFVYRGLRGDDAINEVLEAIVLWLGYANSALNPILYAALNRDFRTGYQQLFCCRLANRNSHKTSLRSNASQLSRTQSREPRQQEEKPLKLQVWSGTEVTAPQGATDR

[11] = molecular target: T1, Growth hormone secretagogue receptor type 1; experiment: Agonist activity at human GHSR expressed in CHO cells assessed as increase in ghrelin-induced [3H]IP accumulation at 10 uM after 1 hr by scintillation counting relative to ghrelin; format: functional, cell-based; how it was run: as §1
[12] = Induction of growth hormone release from Sprague-Dawley rat pituitary cells at 1 uM after 20 mins by RIA assay relative to ghrelin; format: functional, Pituitary gland cell
How it was run: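 Pituitary cells from 6–8-week-old male SD rats plated on poly-D-lysine and cultured 3 days at 37 °C. Washed with DMEM assay buffer (20 mM Hepes, 0.3% BSA) and held 5 min at 37 °C. Treated with rat ghrelin or compound for 20 min, then GH release measured as % of maximal ghrelin response. Means of three determinations.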

Compound	IC50 [1]	Activity [2]	Ki [3]	Ki [4]	Ki [5]	Ki [6]	Ki (D(2) dopamine receptor)	Ki (D(3) dopamine receptor)	Ki [7]	Ki (Mu-type opioid receptor)	Ki [8]	Ki [9]	Ki [10]	Ki (Histamine H2 receptor)	Activity [11]	Activity [12]
COc1cccc(-c2ccc(C(=O)N3CCN(C(=O)c4ccc5cc[nH]c5c4)CC3)cc2)c1	0.025 µM	–	–	–	–	–	–	–	–	–	–	–	–	–	–	–
C[C@H]1CN(C(=O)c2csc(-c3ccccc3F)n2)CCN1C(=O)c1ccc2cc[nH]c2c1	0.0337 µM	14%	–	–	–	–	–	–	–	–	–	–	–	–	–	–
C[C@H]1CN(C(=O)c2ccc(-c3ccccc3)cc2F)CCN1C(=O)c1ccc2cc[nH]c2c1	0.0177 µM	43%	–	–	–	–	–	–	–	–	–	–	–	–	–	–
C[C@H]1CN(C(=O)c2ccc(-c3ccc(F)cc3)cc2)CCN1C(=O)c1ccc2cc[nH]c2c1	0.064 µM	–	> 10 µM	> 10 µM	> 10 µM	> 10 µM	> 10 µM	> 10 µM	> 10 µM	> 10 µM	> 10 µM	> 10 µM	> 10 µM	> 10 µM	–	–
C[C@H]1CN(C(=O)c2ccc(-c3ccccc3Cl)cc2)CCN1C(=O)c1ccc2cc[nH]c2c1	0.0021 µM	32%	> 10 µM	> 10 µM	> 10 µM	> 10 µM	> 10 µM	> 10 µM	> 10 µM	> 10 µM	> 10 µM	> 10 µM	> 10 µM	> 10 µM	35%	24%
COc1cccc(-c2ccc(C(=O)N3CCN(C(=O)c4ccc5cc[nH]c5c4)C[C@@H]3C)cc2)c1	0.28 µM	–	–	–	–	–	–	–	–	–	–	–	–	–	–	–
C[C@H]1CN(C(=O)c2ccc(-c3ccccc3Cl)nc2)CCN1C(=O)c1ccc2cc[nH]c2c1	0.013 µM	14%	–	–	–	–	–	–	–	–	–	–	–	–	–	–

More lines, in order of falling IC50 [1], values ahead:

IC50 [1]	Activity [2]	Ki [3]	Ki [4]	Ki [5]	Ki [6]	Ki (D(2) dopamine receptor)	Ki (D(3) dopamine receptor)	Ki [7]	Ki (Mu-type opioid receptor)	Ki [8]	Ki [9]	Ki [10]	Ki (Histamine H2 receptor)	Activity [11]	Compound	Activity [12]
0.64 µM	–	> 10 µM	> 10 µM	> 10 µM	> 10 µM	> 10 µM	> 10 µM	> 10 µM	> 10 µM	> 10 µM	> 10 µM	> 10 µM	> 10 µM	–	COc1cccc(-c2ccc(C(=O)N3CCN(C(=O)c4ccc5cc[nH]c5c4)[C@H](C)C3)cc2)c1	–
0.339 µM	–	–	–	–	–	–	–	–	–	–	–	–	–	–	C[C@H]1CN(C(=O)c2ccc(N3CCOCC3)cc2)CCN1C(=O)c1ccc2cc[nH]c2c1	–
0.147 µM	–	> 10 µM	> 10 µM	> 10 µM	> 10 µM	> 10 µM	> 10 µM	> 10 µM	> 10 µM	> 10 µM	> 10 µM	> 10 µM	> 10 µM	–	C[C@H]1CN(C(=O)c2ccc(-c3cccc(F)c3)cc2)CCN1C(=O)c1ccc2cc[nH]c2c1	–
0.077 µM	–	> 10 µM	> 10 µM	> 10 µM	> 10 µM	> 10 µM	> 10 µM	> 10 µM	> 10 µM	> 10 µM	> 10 µM	> 10 µM	> 10 µM	–	C[C@H]1CN(C(=O)c2ccc(-c3cccc(C(F)(F)F)c3)cc2)CCN1C(=O)c1ccc2cc[nH]c2c1	–
0.0372 µM	18%	–	–	–	–	–	–	–	–	–	–	–	–	–	C[C@H]1CN(C(=O)c2ccc(-c3ccccc3Cl)cn2)CCN1C(=O)c1ccc2cc[nH]c2c1	–
0.0143 µM	36%	–	–	–	–	–	–	–	–	–	–	–	–	–	Cc1cc(-c2ccccc2)ccc1C(=O)N1CCN(C(=O)c2ccc3cc[nH]c3c2)[C@@H](C)C1	–
0.0127 µM	-2%	–	–	–	–	–	–	–	–	–	–	–	–	–	C[C@H]1CN(C(=O)c2ccc(-c3ccncc3)cc2)CCN1C(=O)c1ccc2cc[nH]c2c1	–
